Biological target: Glutathione hydrolase 1 proenzyme (Homo sapiens, UniProt P19440)
Assay: Inhibition of gamma-glutamyltranspeptidase by colorimetric assay
Summary of the method: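 Colorimetric read-out at 405 nm by a standard procedure. IC50 is the […] giving 50% inhibition of enzyme activity. Values are the average of three independent experiments (n = 3).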

Chain of Glutathione hydrolase 1 proenzyme (P19440 1-380 limits assumed): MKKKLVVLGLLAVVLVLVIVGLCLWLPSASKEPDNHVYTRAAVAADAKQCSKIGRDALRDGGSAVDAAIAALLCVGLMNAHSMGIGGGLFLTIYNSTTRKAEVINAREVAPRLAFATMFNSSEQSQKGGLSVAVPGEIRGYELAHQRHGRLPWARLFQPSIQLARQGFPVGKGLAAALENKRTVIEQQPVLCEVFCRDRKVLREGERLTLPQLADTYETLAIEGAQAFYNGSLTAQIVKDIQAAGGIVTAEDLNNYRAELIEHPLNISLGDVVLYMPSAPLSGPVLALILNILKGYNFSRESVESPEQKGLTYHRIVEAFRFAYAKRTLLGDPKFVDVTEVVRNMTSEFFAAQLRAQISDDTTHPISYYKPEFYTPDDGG
Chain of Glutathione hydrolase 1 proenzyme (P19440 381-569 limits assumed): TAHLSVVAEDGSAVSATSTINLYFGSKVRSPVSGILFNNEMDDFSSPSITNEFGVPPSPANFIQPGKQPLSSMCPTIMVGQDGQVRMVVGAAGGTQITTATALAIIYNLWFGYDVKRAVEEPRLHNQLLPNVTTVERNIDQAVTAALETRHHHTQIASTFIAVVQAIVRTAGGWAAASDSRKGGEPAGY

Row | Compound | IC50 [µM]
1 | CNC(=O)C1=C(C)C2Sc3ccccc3N=C2C(C(=O)NC)C1c1ccc2c(c1)OCO2 (configuration not stated) [2-(1,3-Benzodioxol-5-yl)-N,N',4-trimethyl-2,10-dihydro-1H-phenothiazine-1,3-dicarboxamide] | > 30
2 | CNC(=O)C1=C(C)C2Sc3ccccc3N=C2C(C(=O)NC)C1c1ccccc1OC (configuration not stated) [2-(2-Methoxyphenyl)-N,N',4-trimethyl-2,10-dihydro-1H-phenothiazine-1,3-dicarboxamide] | > 30
